# Only some compounds are listed: those with a hit (about 2.5% of all), similar ones and a draw of the others.
# MC4R barr agon: activates human MC4R beta-arrestin recruitment | U2OS MC4R beta-arrestin complementation, luminescence; percent of melanotan II response, DMSO zero | activation, % at 8.9 µM | 360,000 tested, 0.98% active;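 active means activation above a per-plate cutoff, the mean activation of sample wells on that plate plus 3 SD, cut at about 8% in these data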
# A1 inh: inhibitors of the anti-apoptotic protein A1, read as caspase activation. 330,000 tested, 0.066% active. caspase activation, % (test concentration not listed). AID 2462. MEF A1-2A-BIM cells, Caspase-Glo 3/7 luminescence, 3 h; percent of clofoctol response, vehicle zero;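 active means over half of replicate activation scores above 10%, or exactly half above 10 with the replicate mean above 10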
# sPLA2-III inh: Blocks human group III sPLA2 activity. QFRET BODIPY PC-A2 liposome hydrolysis, fluorescence. inhibition, % at 12.2 µM. 370,000 tested, 0.56% active. AID 743126;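 active means inhibition above mean plus 3 SD of compounds lying within the high and low control bounds, cut at about 19% in these data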;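 further: 0% = median of test compound wells and 100% = no enzyme DMSO wells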
# Target sequence (Q9NZ20 whole entry, looked up): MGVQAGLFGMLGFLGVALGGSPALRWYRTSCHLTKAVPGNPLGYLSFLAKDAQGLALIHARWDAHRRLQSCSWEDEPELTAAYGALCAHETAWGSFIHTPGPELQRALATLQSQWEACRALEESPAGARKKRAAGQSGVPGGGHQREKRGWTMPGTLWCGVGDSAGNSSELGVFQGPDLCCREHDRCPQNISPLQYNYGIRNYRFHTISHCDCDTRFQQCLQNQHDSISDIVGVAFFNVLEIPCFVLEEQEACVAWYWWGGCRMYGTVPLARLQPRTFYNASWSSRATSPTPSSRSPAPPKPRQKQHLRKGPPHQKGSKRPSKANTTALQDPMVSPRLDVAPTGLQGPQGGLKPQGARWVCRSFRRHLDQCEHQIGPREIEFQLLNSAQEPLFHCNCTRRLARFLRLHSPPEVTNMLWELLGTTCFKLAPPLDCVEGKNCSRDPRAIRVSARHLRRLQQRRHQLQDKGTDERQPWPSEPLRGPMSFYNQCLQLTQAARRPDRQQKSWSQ
# NTR1 agonist: NTR1 (human) agonism; NTR1-U2OS beta-arrestin-GFP spot imaging, agonist mode; activation, % at 20 µM; 330,000 tested, 0.17% active; AID 493036;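 active means activation at or above 40% of the spot to cytoplasm intensity ratio, with at least 20 cells analyzed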;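 further: 0% = DMSO without peptide and 100% = 100 nM NTR1 peptide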
# MC4R antag cAMP: antagonists of human melanocortin 4 receptor (MC4R); MC4R-expressing cells, MTII-stimulated cAMP, LANCE TR-FRET; inhibition, % at 6.5 µM; 360,000 tested, 0.48% active;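 active means inhibition above its plate's cutoff, the mean of tested wells on that plate plus 3 SD, cut at about 29% in these data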;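 further: 0% = Melanotan II alone and 100% = Melanotan II plus saturating MCL0020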
#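 Assay system: U2OS cells stably expressing human melanocortin 4 receptor (MC4R) / Dosing: 6.5 µM / Timing: compound 30 min, challenge 1 h, detection 1 h / Measured by: Eu-cAMP/anti-cAMP TR-FRET, emission 671 nm / Replicates: singlicate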
# Exocytosis inh: blocks lytic granule exocytosis. AID 651702. TALL-104 LAMP-1 surface exposure, flow cytometry; cells stimulated with thapsigargin and PMA. inhibition, % at 10 µM. 360,000 tested, 0.66% active;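 active means inhibition above about 55%, limit read from the data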
# U2OS cAMP counter: nonselective cAMP signaling inhibitor, MC4R antagonist counter-screen; shares compounds with MC4R antag cAMP; parental U2OS, forskolin cAMP, LANCE TR-FRET; inhibition, % at 6.5 µM; 1,600 tested, 26% active; AID 602193;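 active means mean inhibition over triplicates above the low-control well mean plus 3 SD, set per campaign, cut at about 13% in these data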;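 further: signal is single emission at 671 nm which falls as cellular cAMP rises; 0% = forskolin-stimulated wells and 100% = buffer without forskolin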
# MC4R cAMP antag: human MC4R cAMP antagonism confirmation. shares compounds with MC4R antag cAMP. MC4R-expressing cells, MTII-stimulated cAMP, TR-FRET. inhibition, % at 6.5 µM. 1,600 tested, 27% active. AID 602195; in the data active means inhibition above about 29%;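 further: 0% = agonist stimulated wells alone and 100% = agonist stimulated wells plus saturating reference antagonist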
# * marks the source's active call; other numbers are inactive results; u = inconclusive; x = no result shown; + = active, no number.
SMILES,MC4R barr agon,A1 inh,sPLA2-III inh,NTR1 agonist,MC4R antag cAMP,Exocytosis inh,U2OS cAMP counter,MC4R cAMP antag
CN1CCC(Oc2ccccc2Sc2ccc(C(F)(F)F)cc2)CC1,-3,0,-9,2,33*,2,1,31*
NC(COCc1ccccc1)c1csc(Nc2cc(Oc3ccccc3)ncn2)n1 (stereo not given),6,x,1,x,1,25,x,x
O=C(C1=C(O)C(=O)N(c2nccs2)C1c1ccccc1)c1cc2ccccc2o1 (stereo not given),1,-1,-32,1,49*,-7,19*,31*
O=C(O)c1cnn(-c2nc(-c3ccc(Br)cc3)cs2)c1C(F)(F)F,0,-3,-16,0,32*,11,0,2
Cc1ccc(S(=O)(=O)CC(CN2CCCCC2)N2CCCCC2)cc1 (stereo not given),0,x,12,x,-3,-7,x,x
NC(=O)c1cccc2ccccc12,-1,0,-3,0,32*,2,2,-8
Cc1cc2nc(CSc3ccc(Cl)cc3)cc(=O)n2[nH]1,1,0,-3,0,29*,2,-3,-7
O=C(C(=S)N1CCOCC1)c1c[nH]c2ccccc12,3,1,1,0,30*,-2,3,2
CCOC(=O)c1ccccc1NC(=O)COC(=O)c1ccc(OCC(=O)N2CCOCC2)c(OCC)c1,9.1*,x,5,x,30*,2,0,4
CS(=O)c1nc(-c2ccc(Br)cc2)cc(-c2ccccc2)c1C#N (stereo not given),1,0,5,66*,57*,53,12,66*
CN(C)c1ccnc(Nc2ccc(O)cc2)c1C#N,1,0,2,0,29*,-6,-1,3
COc1ccc(S(=O)(=O)NNC(=O)C(=O)NNc2ccccn2)cc1,1,1,3,0,31*,-3,2,-18
CC/C(=N\NC(=O)c1nnn(-c2nonc2N)c1-c1cccs1)c1ccccc1,-3,u,-2,4,6,4,x,x
S=C(Nc1ccccc1Br)OCCN1CCCC12CCC(c1ccccc1)CC2 (stereo not given),x,x,3,x,x,x,x,x
CCOC(=O)C(C)(C)N(Cc1cccc(C)c1)S(=O)(=O)c1ccc(Cl)c([N+](=O)[O-])c1,1,1,4,17,54*,-1,26*,63*
COC(=O)[C@H](CC(C)C)N(CCCc1cn(Cc2ccc(C)cc2)nn1)S(=O)(=O)c1ccccc1Br,x,x,-24,x,x,x,x,x
CCOC(=O)c1cnc2ccc(OCC)cc2c1NCc1ccccc1,0,-1,-8,20,35*,14,7,22
Cc1cccc(C)c1NC(=O)CCCSc1nnc(N)s1,0,0,0,-1,33*,-5,-1,-7
C=C(C)[C@@H]1CC2=C(OC)C(CC=C(C)C)(CC=C(C)C)C(=O)C(C(=O)c3ccccc3)=C2O1,x,x,-7,x,x,x,x,x
Cc1nnc2n(-c3ccccc3)c(=O)c3c4c(sc3n12)CCCC4,-1,0,9,-1,29*,-2,0,16
CCCCCCCCN1C(=O)[C@@H](CC(=O)N2CCN(C(=O)C3CC3)CC2)C[C@@]2(C(=O)OC)C1=C[C@H](C(C)C)O[C@@H]2C1CC1,x,x,2,x,x,x,x,x
COCCN(C[C@@H]1[C@H](c2ccccc2)[C@H](CO)N1c1nc(C)c(C)s1)S(=O)(=O)c1ccccc1[N+](=O)[O-],x,x,2,x,x,x,x,x
CCC[C@@H](CN1CCC[C@H]1CN1C(N)=NC[C@H]1CC(C)C)N1C[C@@H](Cc2ccccc2)N(CCc2ccc(Cl)c(Cl)c2)C1=N,2,1,3,-2,29*,0,-2,39*
O=C(Cn1ncc(Cl)c(Cl)c1=O)NC1CCCCC1,-1,0,-2,22,47*,2,29*,72*
O=C(COC(=O)CCN1C(=O)c2cccc([N+](=O)[O-])c2C1=O)NCc1ccccc1,-3,0,2,2,33*,6,6,21
SMILES,MC4R barr agon,A1 inh,sPLA2-III inh,NTR1 agonist,MC4R antag cAMP,Exocytosis inh,U2OS cAMP counter,MC4R cAMP antag
O=C(NC1CCC(O)CC1)c1ccc(NS(=O)(=O)c2cccc([N+](=O)[O-])c2)cc1 (stereo not given),0,-1,3,-3,8,6,x,x
NC(=O)COC(=O)[C@H](Cc1c[nH]c2ccccc12)NC(=O)c1ccc(F)cc1,-2,0,-48,-1,32*,20,14*,23
O=C(CCCN1CCOCC1)c1ccc2c(c1)OCCO2,-1,0,-5,-1,-3,-3,x,x
CCCN(CC1CC1)c1c2c(nc3ncnn13)CCCC2,x,x,0,x,x,x,x,x
Oc1ccc(/C=N/NC(=S)NC2CC3CCC2C3)cc1 (stereo not given),1,0,-14,2,-3,7,x,x
N/C(=N\OC(=O)c1cc([N+](=O)[O-])ccc1Cl)c1cccnc1,1,0,6,2,62*,7,18*,47*
COc1cc(C2CC(=O)Oc3c2c(=O)n(C)c2ccccc32)cc(OC)c1OC (stereo not given),-2,0,2,-1,38*,4,0,4
Cc1cc(C(=O)CSc2nc(N)cc(=O)[nH]2)c(C)n1CC1CCCO1 (stereo not given),-1,1,3,0,0,0,x,x
O=S(=O)(NCc1ccco1)c1cnc(Cl)c(Br)c1,-2,0,-10,16,42*,8,30*,67*
Cc1ccc(S(=O)(=O)N2CCCCC2)cc1NC(=O)COC(=O)CNC(=O)c1cc(Cl)cc([N+](=O)[O-])c1,-2,0,-8,5,31*,-2,5,3
CC(C)(C)c1cc(C(c2cccnc2)N2CCN(CCO)CC2)cc(C(C)(C)C)c1O (stereo not given),-3,25*,-9,1,29*,45,10,19
COc1ccc(NC(=O)c2oc3ccccc3c2NC(=O)C2CC2)c(OC)c1,3,2,6,16,-1,-1,x,x
CCCC1CCC2(CCC(=O)N2CCOC)CC1 (stereo not given),x,x,5,x,x,x,x,x
COc1ccc(C(=O)/C=C/c2ccc(O)cc2)c(O)c1C/C=C(\C)CCC=C(C)C,1,x,-15,23,-2,4,x,x
COc1ccc(NC(=O)Nc2cccc3c2O[C@H](CN(C)C(=O)Nc2ccc(C(F)(F)F)cc2)[C@@H](C)CN([C@H](C)CO)C3=O)cc1,0,0,x,1,35*,-4,1,19

# Source: PubChem BioAssay
